According to ChEMBL document CHEMBL1212875, “Improved inhibition of the histone acetyltransferase PCAF by an anacardic acid derivative” (Bioorg Med Chem, 2010):
Calls of active or inactive are those of the source. The calls are words filed in the database; no cut-off is given here.

What was measured:
[1] = target: T1, Histone acetyltransferase KAT2B (Homo sapiens, UniProt Q92831); assay: Inhibition of human recombinant histone acetyltransferase PCAF by ELISA
Summary of the method: (§1)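 Indirect ELISA. Biotinylated histone H4 peptide (300 nM coating) captured on streptavidin wells. Recombinant human PCAF (240 nM solution) preincubated 15 min with inhibitor in 100 mM HEPES pH 7.4, 0.1% BSA, 0.16% Triton X-100. Reaction started with Ac-CoA (40 µM solution) for 15 min. Detection by anti-acetyl-Lys antibody, HRP secondary, TMB, A450. No-inhibitor wells = 100%, no-Ac-CoA = 0%. Triplicate; DMSO stocks.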

[2] = target: T1, Histone acetyltransferase KAT2B; assay: Inhibition of […] in human HepG2 cells assessed as decrease in SAHA-induced histone H4 acetylation levels at 30 uM after 24 hrs by Western blotting; format: cell-based
Summary of the method: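 HepG2 cells in DMEM with 10% heat-inactivated FBS at 37 °C, 5% CO2; grown to ~70% confluency, FBS-starved 16 h, then treated 24 h with 5 µM SAHA plus inhibitor at sub-toxic concentrations. Histones extracted, ~5 µg resolved by SDS-PAGE, immunoblotted with anti-acetyl-histone H4; densitometry with Coomassie loading check. Levels relative to untreated cells (100%), mean ± SEM of three independent experiments.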
Target sequence in this assay (Q92831 whole entry, looked up): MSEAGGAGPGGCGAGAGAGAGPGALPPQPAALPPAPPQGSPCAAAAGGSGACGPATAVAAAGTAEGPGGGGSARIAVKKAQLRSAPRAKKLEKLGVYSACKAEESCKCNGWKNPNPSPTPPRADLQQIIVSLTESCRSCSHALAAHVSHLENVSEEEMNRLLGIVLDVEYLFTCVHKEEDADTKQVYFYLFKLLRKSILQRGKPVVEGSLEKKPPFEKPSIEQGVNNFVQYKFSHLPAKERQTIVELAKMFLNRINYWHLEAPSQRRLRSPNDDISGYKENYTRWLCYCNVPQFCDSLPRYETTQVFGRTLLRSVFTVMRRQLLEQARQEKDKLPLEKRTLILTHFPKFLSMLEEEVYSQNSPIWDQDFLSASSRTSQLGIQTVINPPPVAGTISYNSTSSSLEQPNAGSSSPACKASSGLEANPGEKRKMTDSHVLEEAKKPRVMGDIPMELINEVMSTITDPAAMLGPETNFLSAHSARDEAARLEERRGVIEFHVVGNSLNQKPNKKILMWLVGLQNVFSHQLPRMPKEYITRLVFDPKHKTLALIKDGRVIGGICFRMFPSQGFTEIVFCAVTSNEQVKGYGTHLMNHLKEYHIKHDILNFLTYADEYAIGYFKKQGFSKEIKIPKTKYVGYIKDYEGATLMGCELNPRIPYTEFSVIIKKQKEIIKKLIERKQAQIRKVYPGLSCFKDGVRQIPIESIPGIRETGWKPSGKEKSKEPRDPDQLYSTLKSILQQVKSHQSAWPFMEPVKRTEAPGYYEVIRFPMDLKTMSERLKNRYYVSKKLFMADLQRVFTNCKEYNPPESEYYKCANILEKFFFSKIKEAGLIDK

[3] = target: T1, Histone acetyltransferase KAT2B; assay: Inhibition of histone acetyltransferase PCAF in human HepG2 cells assessed as decrease in SAHA-induced histone H4 acetylation levels at 60 uM after 24 hrs by Western blotting
Target sequence in this assay (Q92831 whole entry, looked up): as above

[4] = target: T1, Histone acetyltransferase KAT2B; assay: Inhibition of human recombinant histone deacetylase PCAF at 1 mM by ELISA; summary of the method: as §1
Target sequence in this assay (Q92831 whole entry, looked up): as above

inhibition [1]	SMILES	also measured
Active	CCCCCCCCCCc1cc(O)cc(O)c1C(=O)O	
Active	CCCCCCCCCCc1cccc(O)c1C(=O)O	
Active	CCCCCCCCCCCCCCOc1cccc(O)c1C(=O)O	
Active	CCCCCCCCCCCCCCCc1cc(O)cc(O)c1C(=O)O	
Active	CCCCCCCc1ccc(CCc2cccc(O)c2C(=O)O)cc1	

The next lines start with the molecule.

SMILES	inhibition [1]	also measured
CCCCCOc1ccc(/C=C\c2cccc(O)c2C(=O)O)cc1		IC50 [1]: 662 µM; inhibition [2]: Active; inhibition [3]: Active
CCCCCOc1ccc(CCc2cccc(O)c2C(=O)O)cc1	Active	
O=C(O)c1c(O)cccc1OCc1ccccc1		inhibition [4]: 20%
C=CC/C=C\C/C=C\CCCCCCCc1cccc(O)c1C(=O)O [ANACARDIC ACID]	Active	IC50 [1]: 1000 µM; inhibition [4]: 40%; inhibition [2]: Active; inhibition [3]: Active
COc1ccccc1OCCCc1cccc(O)c1C(=O)O	Active	
